Experimental findings from ChEMBL document CHEMBL4480420, “Specificity of extended O-aryloxycarbonyl hydroxamates as inhibitors of a class C β-lactamase” (Bioorg Med Chem, 2019) are described below.

The target of one experiment is Beta-lactamase (Enterobacter cloacae, UniProt P05364). As to the kind of experiment: Irreversible inhibition of Enterobacter cloacae P99 beta-lactamase using cephalothin as substrate by spectrophotometric analysis. In outline:
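P99 class C β-lactamase (stock concentration by A280, ε 7.1 x 10⁴ M⁻¹cm⁻¹) incubated with inhibitor in 20 mM MOPS pH 7.5, 0.1% BSA, 25 °C. Aliquots diluted 1:50 into 300 μM cephalothin; initial rates followed at 270 nm over time. Titration: 150 nM enzyme with 0–2.0 μM inhibitor to end-point. Time-course and titration data fitted jointly to Scheme 2, k2 fixed at 100 s⁻¹, giving k1, k2/k3 and k_i.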

Experiment [1] deals with Beta-lactamase (Enterobacter cloacae) (UniProt P05364). Kind of experiment: Irreversible inhibition of Enterobacter cloacae P99 beta-lactamase assessed as second-order rate constant for enzyme-inhibitor complex using cephalothin as substrate by spectrophotometric analysis. In outline: (§1)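 Reactions ran at 25 °C in 20 mM MOPS, pH 7.5, with 0.1% BSA. Time courses: aliquots taken into 300 µM cephalothin, initial rates read at 270 nm. Titrations: 150 nM enzyme with 0–2.0 µM inhibitor, run to completion. Both datasets were fitted together to an acylation/partition scheme, k2 fixed at 100 s⁻¹. k_i = k1/(1 + k2/k3).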
Beta-lactamase (Enterobacter cloacae), sequence (P05364 21-381 limits assumed): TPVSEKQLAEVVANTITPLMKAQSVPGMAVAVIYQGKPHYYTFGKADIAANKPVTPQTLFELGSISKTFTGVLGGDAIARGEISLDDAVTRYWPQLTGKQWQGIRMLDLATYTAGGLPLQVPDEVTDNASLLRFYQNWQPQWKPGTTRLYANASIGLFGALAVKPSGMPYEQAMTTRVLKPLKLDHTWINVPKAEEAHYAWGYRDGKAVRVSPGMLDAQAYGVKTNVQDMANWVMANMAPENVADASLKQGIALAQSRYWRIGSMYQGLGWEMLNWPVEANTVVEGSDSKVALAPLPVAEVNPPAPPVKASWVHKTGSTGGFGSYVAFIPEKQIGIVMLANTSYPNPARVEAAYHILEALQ

Experiment [2] shares this target. Kind of experiment: Irreversible inhibition of Enterobacter cloacae P99 beta-lactamase assessed as ratio of K2/K3 using cephalothin as substrate by spectrophotometric analysis. In outline: as §1
Experiment [3] has the same target. Kind of experiment: Binding affinity to Enterobacter cloacae P99 beta-lactamase assessed as increase in molecular weight of enzyme-compound complex by mass-spectra analysis (reference value: 39192 Da). In outline:
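P99 enzyme was analysed by electrospray MS before and after inactivation. Protein was precipitated with trichloroacetic acid, then the precipitate was washed and dried before analysis.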

Beta-lactamase, sequence (P05364 whole entry): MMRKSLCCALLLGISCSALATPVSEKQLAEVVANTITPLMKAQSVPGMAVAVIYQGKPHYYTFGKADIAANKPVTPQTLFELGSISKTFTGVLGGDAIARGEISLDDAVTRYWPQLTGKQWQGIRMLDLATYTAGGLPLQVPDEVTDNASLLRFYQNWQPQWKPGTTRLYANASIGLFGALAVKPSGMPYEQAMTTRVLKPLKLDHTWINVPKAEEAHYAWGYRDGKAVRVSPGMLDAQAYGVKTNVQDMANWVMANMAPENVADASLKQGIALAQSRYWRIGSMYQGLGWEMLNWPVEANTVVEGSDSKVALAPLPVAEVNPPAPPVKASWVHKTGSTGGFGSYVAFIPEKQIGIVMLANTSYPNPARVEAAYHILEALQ

Consider `N[C@H](CCCOC(=O)NOC(=O)Oc1ccccc1)C(=O)O`, for which the “second-order inactivation rate constant (k_i)” value at Beta-lactamase worked out at 1.6 ×10⁴ /M/s. Moreover, the K in experiment [1] is 3.5 ×10⁴ /M/s. The Ratio in experiment [2] was 1.25.

On to `O=C(NOC(=O)Oc1ccccc1)OCCc1ccccc1`, for which the “second-order inactivation rate constant (k_i)” value at Beta-lactamase is 1.4 ×10³ /M/s. For the same compound, the Activity in experiment [3] was determined as 26 Da. Also, the K in experiment [1] amounted to 3.7 ×10⁴ /M/s. The Ratio in experiment [2] was 25.

For `CCCCOC(=O)NOC(=O)Oc1ccccc1`, at Beta-lactamase, the “second-order inactivation rate constant (k_i)” value was determined as 1.1 ×10³ /M/s. Moreover, the Activity in experiment [3] came out at 185 Da. Also, in experiment [1], the K stood at 3.6 ×10³ /M/s. Besides, the Ratio in experiment [2] stood at 2.4.

At Beta-lactamase, `N[C@H](Cc1ccc(OC(=O)NOC(=O)Oc2ccccc2)cc1)C(=O)O` registered a second-order inactivation rate constant (k i) of 180 to 360 M⁻¹ s⁻¹. Besides, in experiment [3], the Activity worked out at 26 Da. In addition, in experiment [1], the K came out at 360 M⁻¹ s⁻¹. The Ratio in experiment [2] was under 1.

For `O=C(NOC(=O)Oc1ccccc1)OCc1ccccc1`, at Beta-lactamase, the “second-order inactivation rate constant (k_i)” value was 2 ×10³ /M/s. For the same compound, the K in experiment [1] stood at 6.1 ×10³ /M/s. Further, the Ratio in experiment [2] was found to be 2.

As for `O=C(O)CCCCOC(=O)NOC(=O)Oc1ccccc1`, the “second-order inactivation rate constant (k_i)” value at Beta-lactamase came out at 8.5 ×10³ /M/s. Also, the Activity in experiment [3] was determined as 26 Da. The K in experiment [1] came out at 2.8 ×10⁴ /M/s. Further, in experiment [2], the Ratio amounted to 2.3.
